Activity calls are given as the source filed them. The rule behind the calls is not given here.
Legend:
[1] = Toxicity in standard diet fed SCID mouse xenografted with human IGROV1 cells assessed as body weight loss at 96 and 150 mg/kg, iv administered qd for 4 times post 2 days of tumor implantation measured during compound treatment; type: organism-based; conditions: in vivo, 48 h
[2] = target: T1, Proton-coupled folate transporter (Homo sapiens) (UniProt Q96NT5); assay: Inhibition of [3H]MTX uptake at human PCFT expressed in Chinese hamster R2/PCFT4 cells at 1 uM and pH 5.5 measured after 5 mins; type: cell-based
T1 sequence (whole entry): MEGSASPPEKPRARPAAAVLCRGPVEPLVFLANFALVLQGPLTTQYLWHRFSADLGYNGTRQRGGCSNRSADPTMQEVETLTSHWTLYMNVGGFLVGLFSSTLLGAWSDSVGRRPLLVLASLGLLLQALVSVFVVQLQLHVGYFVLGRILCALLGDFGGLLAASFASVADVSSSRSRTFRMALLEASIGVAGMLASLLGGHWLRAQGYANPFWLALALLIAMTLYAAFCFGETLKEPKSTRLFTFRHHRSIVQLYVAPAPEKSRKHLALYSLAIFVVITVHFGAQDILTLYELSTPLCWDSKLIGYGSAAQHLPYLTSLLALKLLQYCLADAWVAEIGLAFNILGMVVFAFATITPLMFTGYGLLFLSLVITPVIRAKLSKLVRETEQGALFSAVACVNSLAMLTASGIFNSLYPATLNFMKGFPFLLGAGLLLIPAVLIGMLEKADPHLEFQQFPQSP

[3] = target: Folate receptor beta (Homo sapiens) (UniProt P14207); assay: Displacement of [3H]folic acid from human FR-beta receptor expressed in Chinese hamster D4 cells measured after 15 mins relative to folic acid; type: cell-based
[4] = target: T2, Trifunctional purine biosynthetic protein adenosine-3 (Homo sapiens, UniProt P22102); assay: Inhibition of recombinant N-terminal 6His-tagged human GARFTase assessed as formation of 5,8-dideazafolate from 10-formyl-5,8-dideazafolic acid measured at every 15 seconds over 20 min by spectrophotometric analysis
T2 sequence (P22102 whole entry): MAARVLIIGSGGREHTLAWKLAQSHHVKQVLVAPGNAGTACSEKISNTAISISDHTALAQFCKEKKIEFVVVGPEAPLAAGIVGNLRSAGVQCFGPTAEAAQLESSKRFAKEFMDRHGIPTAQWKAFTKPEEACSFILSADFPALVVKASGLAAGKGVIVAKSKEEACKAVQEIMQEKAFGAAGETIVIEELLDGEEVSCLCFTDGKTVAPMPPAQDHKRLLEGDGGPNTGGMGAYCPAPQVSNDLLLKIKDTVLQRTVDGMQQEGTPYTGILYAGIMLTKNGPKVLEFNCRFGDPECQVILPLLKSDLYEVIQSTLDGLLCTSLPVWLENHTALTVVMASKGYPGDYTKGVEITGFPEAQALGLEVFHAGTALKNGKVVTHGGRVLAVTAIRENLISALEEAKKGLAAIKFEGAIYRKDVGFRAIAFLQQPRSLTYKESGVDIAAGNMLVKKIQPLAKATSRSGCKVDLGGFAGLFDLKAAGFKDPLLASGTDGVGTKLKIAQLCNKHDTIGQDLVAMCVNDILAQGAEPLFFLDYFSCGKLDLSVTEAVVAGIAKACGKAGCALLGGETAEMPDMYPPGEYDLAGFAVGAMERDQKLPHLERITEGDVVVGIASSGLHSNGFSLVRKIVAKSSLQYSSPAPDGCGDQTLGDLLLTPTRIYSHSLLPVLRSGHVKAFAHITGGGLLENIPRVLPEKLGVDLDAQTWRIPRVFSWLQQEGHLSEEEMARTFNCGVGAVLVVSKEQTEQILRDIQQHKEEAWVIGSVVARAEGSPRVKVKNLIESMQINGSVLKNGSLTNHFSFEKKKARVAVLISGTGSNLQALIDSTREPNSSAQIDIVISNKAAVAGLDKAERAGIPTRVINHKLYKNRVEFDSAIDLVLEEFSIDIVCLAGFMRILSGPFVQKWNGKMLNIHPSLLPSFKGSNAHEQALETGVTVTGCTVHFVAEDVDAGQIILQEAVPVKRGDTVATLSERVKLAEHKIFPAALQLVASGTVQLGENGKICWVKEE

[5] = Toxicity in folate-deficient diet fed SCID mouse xenografted with human IGROV1 cells assessed as body weight loss at 28 mg/kg, iv administered […] post 2 days of tumor implantation measured after 48 hrs of last dosage; type: organism-based; conditions: in vivo
Outline: (§1)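 Female NCR SCID mice (11 weeks old, ~20 g) are fed a folate-deficient diet from 14 days before implant. IGROV1 fragments (30–60 mg) are trocar-implanted subcutaneously in both flanks, and mice are randomised at 5/group. Tail-vein dosing starts on day 2: 28 mg/kg/inj Q3dx5, or 96 or 150 mg/kg/inj Q3dx4. Vehicle is 5% ethanol, 1% Tween-80, 0.5% NaHCO3 in water at pH 6.5. Caliper tumor mass is (a×b²)/2, T/C is taken when controls reach 700–1200 mg, and weights are recorded daily.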

[6] = tested on: IGROV-1; assay: Antitumor activity against human IGROV1 cells xenografted into standard diet fed SCID mouse assessed as tumor growth at 150 mg/kg, iv administered […] post 2 days of tumor implantation measured on day 20 relative to control; type: functional
Outline: (§2)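 Female NCR SCID mice, 11 weeks, ~20 g, on folate-deficient or standard diet from 14 days pre-implant; bilateral s.c. IGROV1 fragments (30–60 mg); 5 mice/group; tail-vein dosing from day 2 (Q3d schedules) in 5% ethanol, 1% Tween-80, 0.5% NaHCO3, water, pH 6.5; caliper mass (a×b²)/2; T/C and T−C delay.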

[7] = target: GAR transformylase/AICAR transformylase (Homo sapiens) (UniProt P31939+P22102); assay: Inhibition of GARFTase/AICARFTase in human KB cells expressing RFC/FR-alpha/PCFT assessed as cell growth inhibition measured after 96 hrs in presence of 10 uM thymidine by Cell-Titer Blue fluorescence analysis; type: cell-based
[8] = Toxicity in folate-deficient diet fed SCID mouse xenografted with human IGROV1 cells assessed as body weight loss at 96 and 150 mg/kg, iv administered […] post 2 days of tumor implantation measured during compound treatment; type: organism-based; conditions: in vivo, 48 h; outline: as §1
[9] = tested on: IGROV-1; assay: Antitumor activity against human IGROV1 cells xenografted into folate-deficient diet fed SCID mouse assessed as tumor growth delay at 150 mg/kg, iv administered […] post 2 days of tumor implantation; type: functional; outline: as §2
[10] = tested on: IGROV-1; assay: Antitumor activity against human IGROV1 cells xenografted into folate-deficient diet fed SCID mouse assessed as tumor growth at 150 mg/kg, iv administered […] post 2 days of tumor implantation measured on day 20 relative to control; type: functional; outline: as §1
[11] = tested on: KB; assay: Antiproliferative activity against human KB cells expressing human RFC/FR-alpha/PCFT assessed as reduction in cell viability measured after 96 hrs by Cell-Titer Blue fluorescence analysis; type: functional, cell-based
[12] = tested on: IGROV-1; assay: Antitumor activity against human IGROV1 cells xenografted into standard diet fed SCID mouse assessed as tumor growth at 28 mg/kg, iv administered […] post 2 days of tumor implantation measured on day 20 relative to control; type: functional; outline: as §2

Chain of GAR transformylase/AICAR transformylase (Homo sapiens) (P31939 whole entry, looked up, one chain of several): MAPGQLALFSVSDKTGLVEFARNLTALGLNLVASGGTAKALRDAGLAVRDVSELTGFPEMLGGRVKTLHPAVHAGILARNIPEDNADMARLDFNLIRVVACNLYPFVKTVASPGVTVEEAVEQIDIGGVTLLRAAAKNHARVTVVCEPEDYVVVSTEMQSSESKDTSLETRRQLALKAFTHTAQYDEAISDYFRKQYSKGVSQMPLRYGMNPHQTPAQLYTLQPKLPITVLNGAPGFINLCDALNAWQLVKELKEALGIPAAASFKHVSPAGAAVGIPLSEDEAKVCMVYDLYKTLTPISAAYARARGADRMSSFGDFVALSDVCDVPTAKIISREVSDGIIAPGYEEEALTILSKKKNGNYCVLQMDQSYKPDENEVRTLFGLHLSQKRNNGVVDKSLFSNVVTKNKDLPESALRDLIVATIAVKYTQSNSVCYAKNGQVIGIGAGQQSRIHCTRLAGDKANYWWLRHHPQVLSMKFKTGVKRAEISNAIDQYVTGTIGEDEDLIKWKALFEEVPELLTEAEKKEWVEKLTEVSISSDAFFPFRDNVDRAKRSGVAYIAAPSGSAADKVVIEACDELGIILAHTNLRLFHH
Chain of Folate receptor beta (Homo sapiens) (P14207 17-230 limits assumed): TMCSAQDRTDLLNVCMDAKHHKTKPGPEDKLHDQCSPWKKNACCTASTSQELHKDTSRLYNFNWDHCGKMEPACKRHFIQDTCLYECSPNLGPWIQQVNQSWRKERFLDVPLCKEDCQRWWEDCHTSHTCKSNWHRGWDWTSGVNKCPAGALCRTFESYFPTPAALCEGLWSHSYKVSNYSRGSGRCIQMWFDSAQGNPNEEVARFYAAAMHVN

For `Nc1nc2[nH]c(CCNc3ccc(C(=O)N[C@@H](CCC(=O)O)C(=O)O)cc3)cc2c(=O)[nH]1`, the Activity [1] was “Non-Toxic”, the inhibition [2] was 30 to 60% and the inhibition [3] was 60 to 110%. For the same molecule, the Ki [4] was 59 nM, the Activity [5] was “Non-Toxic” and the T/C [6] was 94%. For the same molecule, the inhibition [7] was “Active”, the Activity [8] was 17 to 17.3% and the Time [9] was 15 days. The T/C [10] was 12%, the IC50 [11] was 0.32 nM and the T/C [12] was 68%.
